Assay results from ChEMBL document CHEMBL5705888, “Substrate specificity and inhibitors of LRRK2, a protein kinase mutated in Parkinson's disease” (Biochem J, 2009).
Active and inactive are the calls of the source. The rule behind the calls is not given here.

What was measured:
[1] = biological target: Leucine-rich repeat serine/threonine-protein kinase 2 (Homo sapiens, UniProt Q5S007); assay: Inhibition of LRRK2 in human Flp-In-T-REx-293 cells harboring GFP-tagged constitutively active G14V-Rho mutant assessed as inhibition of ERM phosphorylation at 10 uM incubated for 1 hr in presence of LRRKtide by immunoblot analysis; format: cell-based
How it was run: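 Flp-in T-REx cells carrying GFP-tagged G14V-Rho were left uninduced or induced with 1 μg/ml doxycycline. At 7 h, compound at 10 μM was added for 1 h. Cells were lysed in SDS lysis buffer, run on 4–12% gels and immunoblotted with pan-phospho-ERM antibody (1 μg/ml in milk/TBST containing 10 μg/ml LRRKtide).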

[2] = biological target: Mitogen-activated protein kinase 8 (Homo sapiens) (UniProt P45983); assay: Inhibition of JNK1 (unknown origin) at 1 uM incubated for 30 mins in presence of [gamma-33P]ATP by multidrop micro reagent based assay relative to control; values are per cent of control
Mitogen-activated protein kinase 8 (Homo sapiens), sequence (P45983 whole entry): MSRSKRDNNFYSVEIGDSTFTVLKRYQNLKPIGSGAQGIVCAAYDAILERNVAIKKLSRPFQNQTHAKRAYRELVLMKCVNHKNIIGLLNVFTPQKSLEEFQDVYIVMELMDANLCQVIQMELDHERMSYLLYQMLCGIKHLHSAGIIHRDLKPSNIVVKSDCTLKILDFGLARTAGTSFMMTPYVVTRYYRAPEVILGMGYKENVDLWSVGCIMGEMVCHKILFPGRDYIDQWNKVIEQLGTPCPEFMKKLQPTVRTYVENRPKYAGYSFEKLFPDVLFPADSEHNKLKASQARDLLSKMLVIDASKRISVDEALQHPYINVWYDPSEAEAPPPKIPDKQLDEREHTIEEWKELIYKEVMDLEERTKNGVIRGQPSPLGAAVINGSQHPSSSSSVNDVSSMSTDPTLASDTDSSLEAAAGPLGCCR

[3] = biological target: Ephrin type-A receptor 2 (Homo sapiens) (UniProt P29317); assay: Inhibition of EPH A2 (unknown origin) at 1 uM incubated for 30 mins in presence of [gamma-33P]ATP by multidrop micro reagent based assay relative to control; values are per cent of control
Ephrin type-A receptor 2 (Homo sapiens), sequence (P29317 whole entry): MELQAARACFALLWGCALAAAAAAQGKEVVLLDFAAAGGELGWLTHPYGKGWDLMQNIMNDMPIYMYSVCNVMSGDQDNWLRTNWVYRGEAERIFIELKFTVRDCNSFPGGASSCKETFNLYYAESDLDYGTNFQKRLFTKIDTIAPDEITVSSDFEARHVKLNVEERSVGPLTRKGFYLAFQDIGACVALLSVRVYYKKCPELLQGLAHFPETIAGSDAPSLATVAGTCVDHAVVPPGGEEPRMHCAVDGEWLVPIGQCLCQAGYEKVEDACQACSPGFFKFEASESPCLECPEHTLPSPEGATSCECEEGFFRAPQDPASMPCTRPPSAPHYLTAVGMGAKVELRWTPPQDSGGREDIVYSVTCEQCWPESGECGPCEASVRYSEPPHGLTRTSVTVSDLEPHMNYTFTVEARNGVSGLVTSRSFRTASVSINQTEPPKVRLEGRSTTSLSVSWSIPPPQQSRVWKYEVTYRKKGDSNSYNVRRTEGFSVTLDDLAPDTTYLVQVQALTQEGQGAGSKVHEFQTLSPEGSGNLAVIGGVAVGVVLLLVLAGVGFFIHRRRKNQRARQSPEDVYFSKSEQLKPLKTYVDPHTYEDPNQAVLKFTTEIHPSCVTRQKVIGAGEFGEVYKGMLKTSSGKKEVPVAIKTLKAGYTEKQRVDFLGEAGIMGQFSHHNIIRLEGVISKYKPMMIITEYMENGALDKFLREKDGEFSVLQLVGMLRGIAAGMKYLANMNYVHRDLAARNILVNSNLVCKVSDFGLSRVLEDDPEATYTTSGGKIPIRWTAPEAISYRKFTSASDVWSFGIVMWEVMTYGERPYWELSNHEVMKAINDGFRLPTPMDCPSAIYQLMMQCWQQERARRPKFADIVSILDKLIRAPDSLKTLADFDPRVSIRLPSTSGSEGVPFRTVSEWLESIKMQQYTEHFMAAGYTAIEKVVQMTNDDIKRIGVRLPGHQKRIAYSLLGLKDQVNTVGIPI

[4] = biological target: AMP-activated protein kinase, AMPK (Homo sapiens) (UniProt P54646+O43741+P54619+Q9UGJ0+Q9Y478+Q13131+Q9UGI9); assay: Inhibition of AMPK (unknown origin) at 1 uM incubated for 30 mins in presence of [gamma-33P]ATP by multidrop micro reagent based assay relative to control; values are per cent of control
[5] = biological target: Ribosomal protein S6 kinase alpha-5 (Homo sapiens) (UniProt O75582); assay: Inhibition of MSK1 (unknown origin) at 1 uM incubated for 30 mins in presence of [gamma-33P]ATP by multidrop micro reagent based assay relative to control; values are per cent of control
Ribosomal protein S6 kinase alpha-5 (Homo sapiens), sequence (O75582 whole entry, looked up): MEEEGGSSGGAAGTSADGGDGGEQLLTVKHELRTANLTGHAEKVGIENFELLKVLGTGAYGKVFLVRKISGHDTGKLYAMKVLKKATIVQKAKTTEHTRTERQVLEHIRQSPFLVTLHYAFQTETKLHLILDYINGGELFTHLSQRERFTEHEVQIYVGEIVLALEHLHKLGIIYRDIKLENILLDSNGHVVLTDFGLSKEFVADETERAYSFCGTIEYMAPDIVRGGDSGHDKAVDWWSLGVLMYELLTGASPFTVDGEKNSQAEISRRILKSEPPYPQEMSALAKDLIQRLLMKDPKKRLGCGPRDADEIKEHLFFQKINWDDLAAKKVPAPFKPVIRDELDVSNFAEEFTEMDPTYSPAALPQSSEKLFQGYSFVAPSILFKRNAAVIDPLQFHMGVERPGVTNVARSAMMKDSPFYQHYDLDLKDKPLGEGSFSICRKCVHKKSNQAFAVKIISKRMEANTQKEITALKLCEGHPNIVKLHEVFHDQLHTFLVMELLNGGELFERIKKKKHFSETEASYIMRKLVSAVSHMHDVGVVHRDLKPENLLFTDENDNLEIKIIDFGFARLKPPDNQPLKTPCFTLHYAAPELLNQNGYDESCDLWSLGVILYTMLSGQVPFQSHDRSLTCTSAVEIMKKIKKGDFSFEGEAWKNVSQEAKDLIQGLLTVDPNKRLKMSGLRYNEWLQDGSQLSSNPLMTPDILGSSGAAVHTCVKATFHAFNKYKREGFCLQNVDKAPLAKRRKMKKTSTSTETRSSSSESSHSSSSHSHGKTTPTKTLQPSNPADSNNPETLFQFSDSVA

[6] = biological target: T1, Serine/threonine-protein kinase TBK1 (Homo sapiens) (UniProt Q9UHD2); assay: Inhibition of TBK1 (unknown origin) at 1 uM incubated for 30 mins in presence of [gamma-33P]ATP by multidrop micro reagent based assay relative to control; values are per cent of control
T1 sequence (whole entry): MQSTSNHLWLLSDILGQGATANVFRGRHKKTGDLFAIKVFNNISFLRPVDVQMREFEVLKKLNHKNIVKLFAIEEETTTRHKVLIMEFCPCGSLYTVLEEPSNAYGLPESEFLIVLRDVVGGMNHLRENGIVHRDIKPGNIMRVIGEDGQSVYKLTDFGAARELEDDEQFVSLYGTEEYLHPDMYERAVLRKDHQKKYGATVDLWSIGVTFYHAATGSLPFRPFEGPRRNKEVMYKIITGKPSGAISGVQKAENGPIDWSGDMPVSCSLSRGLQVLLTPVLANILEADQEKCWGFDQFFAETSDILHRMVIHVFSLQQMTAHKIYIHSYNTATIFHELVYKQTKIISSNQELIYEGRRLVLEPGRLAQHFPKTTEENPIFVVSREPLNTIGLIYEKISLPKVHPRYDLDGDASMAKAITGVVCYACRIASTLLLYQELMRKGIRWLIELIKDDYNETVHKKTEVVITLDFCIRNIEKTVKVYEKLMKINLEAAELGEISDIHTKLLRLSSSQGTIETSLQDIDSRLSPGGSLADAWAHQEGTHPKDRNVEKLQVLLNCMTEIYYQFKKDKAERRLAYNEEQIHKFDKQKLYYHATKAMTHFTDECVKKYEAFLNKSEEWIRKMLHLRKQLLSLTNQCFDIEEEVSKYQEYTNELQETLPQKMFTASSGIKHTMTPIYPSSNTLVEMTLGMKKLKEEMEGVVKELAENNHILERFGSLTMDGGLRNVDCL

[7] = biological target: Serine/threonine-protein kinase PLK1 (Homo sapiens) (UniProt P53350); assay: Inhibition of PLK1 (unknown origin) at 1 uM incubated for 30 mins in presence of [gamma-33P]ATP by multidrop micro reagent based assay relative to control; values are per cent of control
Serine/threonine-protein kinase PLK1 (Homo sapiens), sequence (P53350 whole entry): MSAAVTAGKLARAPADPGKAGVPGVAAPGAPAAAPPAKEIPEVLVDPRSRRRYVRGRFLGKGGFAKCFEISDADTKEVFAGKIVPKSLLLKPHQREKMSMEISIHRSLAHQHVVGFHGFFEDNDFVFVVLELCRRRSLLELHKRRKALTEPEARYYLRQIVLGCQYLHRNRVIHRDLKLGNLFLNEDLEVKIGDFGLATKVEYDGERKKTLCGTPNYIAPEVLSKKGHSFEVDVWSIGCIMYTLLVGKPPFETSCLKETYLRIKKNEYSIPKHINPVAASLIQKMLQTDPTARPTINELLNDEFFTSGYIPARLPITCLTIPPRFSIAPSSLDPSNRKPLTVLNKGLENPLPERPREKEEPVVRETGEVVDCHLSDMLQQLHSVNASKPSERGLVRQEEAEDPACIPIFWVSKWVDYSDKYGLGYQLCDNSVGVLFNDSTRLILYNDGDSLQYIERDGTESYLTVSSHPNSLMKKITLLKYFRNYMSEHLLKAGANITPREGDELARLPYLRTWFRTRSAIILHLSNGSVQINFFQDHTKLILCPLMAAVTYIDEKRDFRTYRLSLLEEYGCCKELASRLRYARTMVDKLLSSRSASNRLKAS

[8] = biological target: Myosin light chain kinase, smooth muscle (Homo sapiens) (UniProt Q15746); assay: Inhibition of SmMLCK (unknown origin) at 1 uM incubated for 30 mins in presence of [gamma-33P]ATP by multidrop micro reagent based assay relative to control; values are per cent of control
Myosin light chain kinase, smooth muscle (Homo sapiens), sequence (Q15746 whole entry): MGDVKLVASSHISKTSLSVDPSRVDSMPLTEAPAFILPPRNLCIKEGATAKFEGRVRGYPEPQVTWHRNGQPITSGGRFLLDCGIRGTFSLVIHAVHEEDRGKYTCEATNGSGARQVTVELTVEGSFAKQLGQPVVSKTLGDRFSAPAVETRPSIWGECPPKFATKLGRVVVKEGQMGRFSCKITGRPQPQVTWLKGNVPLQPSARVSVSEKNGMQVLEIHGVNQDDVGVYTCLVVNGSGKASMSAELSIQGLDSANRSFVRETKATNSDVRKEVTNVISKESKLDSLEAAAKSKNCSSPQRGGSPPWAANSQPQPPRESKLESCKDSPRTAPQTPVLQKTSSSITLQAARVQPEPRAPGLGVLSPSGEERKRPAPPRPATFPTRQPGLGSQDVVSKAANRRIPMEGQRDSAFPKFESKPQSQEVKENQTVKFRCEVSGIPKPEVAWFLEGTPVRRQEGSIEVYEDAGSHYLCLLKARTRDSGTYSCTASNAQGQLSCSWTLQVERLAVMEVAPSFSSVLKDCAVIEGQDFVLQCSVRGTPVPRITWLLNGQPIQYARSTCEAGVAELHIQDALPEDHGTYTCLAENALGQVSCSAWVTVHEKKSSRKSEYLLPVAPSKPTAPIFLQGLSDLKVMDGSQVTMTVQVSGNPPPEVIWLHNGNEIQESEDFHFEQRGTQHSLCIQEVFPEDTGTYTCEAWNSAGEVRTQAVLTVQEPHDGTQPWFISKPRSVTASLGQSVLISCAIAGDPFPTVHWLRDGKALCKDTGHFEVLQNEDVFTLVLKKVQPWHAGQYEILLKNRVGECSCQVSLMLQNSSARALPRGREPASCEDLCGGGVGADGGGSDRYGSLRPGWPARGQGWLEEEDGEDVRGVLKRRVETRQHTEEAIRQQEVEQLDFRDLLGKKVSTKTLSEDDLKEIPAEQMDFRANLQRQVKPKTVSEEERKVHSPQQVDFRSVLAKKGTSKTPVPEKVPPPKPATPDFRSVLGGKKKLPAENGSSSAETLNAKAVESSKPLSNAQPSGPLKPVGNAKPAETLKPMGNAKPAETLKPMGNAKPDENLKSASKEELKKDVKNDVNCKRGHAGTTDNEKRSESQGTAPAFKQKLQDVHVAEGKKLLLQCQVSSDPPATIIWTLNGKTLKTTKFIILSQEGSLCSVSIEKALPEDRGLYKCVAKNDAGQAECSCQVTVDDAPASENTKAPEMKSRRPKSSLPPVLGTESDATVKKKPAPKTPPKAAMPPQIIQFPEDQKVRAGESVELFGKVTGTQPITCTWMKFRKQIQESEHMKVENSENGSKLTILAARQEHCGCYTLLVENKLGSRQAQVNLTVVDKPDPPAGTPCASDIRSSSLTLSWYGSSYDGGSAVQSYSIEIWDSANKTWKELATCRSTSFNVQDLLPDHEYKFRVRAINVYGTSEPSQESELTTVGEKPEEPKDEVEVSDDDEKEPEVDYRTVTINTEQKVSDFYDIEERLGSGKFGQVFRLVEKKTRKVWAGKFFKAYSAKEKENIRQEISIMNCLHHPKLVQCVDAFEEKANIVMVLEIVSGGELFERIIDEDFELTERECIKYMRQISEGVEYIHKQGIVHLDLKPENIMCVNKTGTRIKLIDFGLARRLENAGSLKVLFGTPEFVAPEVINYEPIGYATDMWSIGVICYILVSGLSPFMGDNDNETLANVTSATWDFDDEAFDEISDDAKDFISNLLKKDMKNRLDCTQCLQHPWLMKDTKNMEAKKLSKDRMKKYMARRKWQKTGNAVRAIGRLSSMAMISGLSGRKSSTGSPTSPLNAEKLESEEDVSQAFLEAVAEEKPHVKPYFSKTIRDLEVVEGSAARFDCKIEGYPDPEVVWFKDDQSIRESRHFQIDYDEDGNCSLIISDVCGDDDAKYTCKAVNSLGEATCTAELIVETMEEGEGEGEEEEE

[9] = biological target: Tyrosine-protein kinase BTK (Homo sapiens) (UniProt Q06187); assay: Inhibition of BTK (unknown origin) at 1 uM incubated for 30 mins in presence of [gamma-33P]ATP by multidrop micro reagent based assay relative to control
[10] = biological target: T2, Serine/threonine-protein kinase STK11 (Homo sapiens) (UniProt Q15831); assay: Inhibition of LKB1 (unknown origin) at 1 uM incubated for 30 mins in presence of [gamma-33P]ATP by multidrop micro reagent based assay relative to control
T2 sequence (whole entry): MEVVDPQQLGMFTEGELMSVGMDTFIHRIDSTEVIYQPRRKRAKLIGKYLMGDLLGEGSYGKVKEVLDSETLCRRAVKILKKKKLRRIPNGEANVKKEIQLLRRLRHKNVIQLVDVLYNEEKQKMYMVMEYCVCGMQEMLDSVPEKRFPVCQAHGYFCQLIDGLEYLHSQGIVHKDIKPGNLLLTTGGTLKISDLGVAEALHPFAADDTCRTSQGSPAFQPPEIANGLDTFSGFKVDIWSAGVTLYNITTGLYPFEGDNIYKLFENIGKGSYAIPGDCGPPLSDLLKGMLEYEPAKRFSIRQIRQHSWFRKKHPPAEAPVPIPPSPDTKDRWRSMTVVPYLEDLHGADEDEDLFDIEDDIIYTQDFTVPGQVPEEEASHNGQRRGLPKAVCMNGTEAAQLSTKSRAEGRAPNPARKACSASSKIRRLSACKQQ

Compound | inhibition [1] | residual activity [2] | residual activity [3] | residual activity [4] | residual activity [5] | residual activity [6] | residual activity [7] | residual activity [8] | inhibition [9] | inhibition [10]
CC1=C(C(=O)Nc2cc3cn[nH]c3cc2F)C(c2ccc(C(F)(F)F)cc2)CC(=O)N1 (centres undefined) | inactive | 111% | 105% | 78% | 20% | 101% | 102% | 73% | 66% | 58%
Cc1cncc2cccc(S(=O)(=O)N3CCCNC[C@@H]3C)c12 | inactive | 96% | 49% | 45% | 39% | 98% | 105% | 96% | 82% | 50%
CCN(CC)CCNC(=O)c1c(C)[nH]c(/C=C2\C(=O)Nc3ccc(F)cc32)c1C | inactive |  |  | 15% | 60% | 54% |  |  |  | 
C[C@@H](N)[C@H]1CC[C@H](C(=O)Nc2ccncc2)CC1 | inactive |  |  |  |  |  |  |  |  | 
CCn1c(-c2nonc2N)nc2cnc(Oc3cccc(NC(=O)c4ccc(OCCN5CCOCC5)cc4)c3)cc21 [GSK-269962A] | inactive | 105% | 108% |  | 1% | 77% | 105% | 65% | 107% | 58%
